What was measured:
Assay type in all cases: toxicity, cell-based
Fibroblast [1] = test: Multiplex assay against human fibroblast
Method in brief: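 At seeding, live cells were stained with Hoechst33342, BioTracker Green Microtubule Cytoskeleton Dye, MitoTracker Red and Annexin V Alexa Fluor 680. After compound addition they were imaged on a CQ1 microscope at 37°C and 5% CO2, and CellPathfinder machine-learning gating sorted them into Hoechst high-intensity objects or normal cells, with normal cells further split into healthy, pyknosed or fragmented nuclei and pyknosed cells into mitotic or apoptotic. Tubulin, mitochondrial-mass and membrane-permeability phenotypes are given as per cents of cells with healthy nuclei.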

HEK-293T = test: Incucyte cell viability with HEK293T; conditions: human, 10 µM, compound concentration 10 uM; also: filed as whole numbers so only -1 and 0 and 1 occur
Fibroblast [2] = test: Incucyte cell viability with human fibroblast; conditions: 10 µM, compound concentration 10 uM; also: filed as whole numbers so only -1 and 0 and 1 occur
U2OS = test: Incucyte cell viability with U2OS; conditions: human, 10 µM, compound concentration 10 uM; also: filed as whole numbers so only -1 and 0 and 1 occur
[3] = 12 h, 1 µM, compound concentration 1 uM, replicate 1
[4] = 12 h, 1 µM, compound concentration 1 uM, replicate 2
[5] = 12 h, 10 µM, compound concentration 10 uM, replicate 1
[6] = 12 h, 10 µM, compound concentration 10 uM, replicate 2
[7] = 24 h, 1 µM, compound concentration 1 uM, replicate 1
[8] = 24 h, 1 µM, compound concentration 1 uM, replicate 2
[9] = 24 h, 10 µM, compound concentration 10 uM, replicate 1
[10] = 24 h, 10 µM, compound concentration 10 uM, replicate 2
[11] = 48 h, 1 µM, compound concentration 1 uM, replicate 1
[12] = 48 h, 1 µM, compound concentration 1 uM, replicate 2
[13] = 48 h, 10 µM, compound concentration 10 uM, replicate 1
[14] = 48 h, 10 µM, compound concentration 10 uM, replicate 2
[15] = 18 h, replicate number 1, timepoint 18 hours
[16] = 24 h, replicate number 1, timepoint 24 hours
[17] = 0 h, replicate number 2, timepoint 0 hours

N#CCNC(=O)c1ccc(-c2ccnc(Nc3ccc(N4CCOCC4)cc3)n2)cc1 [MOMELOTINIB]
Population Apoptotic (%) (Fibroblast [1]; [3]): 64% | Population Fragmented Nuclei (%) (Fibroblast [1]; [3]): 26% | Population Healthy Nuclei (%) (Fibroblast [1]; [3]): 40% | Population Hoechst High Intensity Objects (%) (Fibroblast [1]; [3]): 11% | Population Membrane Permeable-Phenotype (%) (Fibroblast [1]; [3]): 30% | Population Mitochondria Different-Phenotype (%) (Fibroblast [1]; [3]): 4% | Population Mitotic Cells (%) (Fibroblast [1]; [3]): 35% | Population Normal (%) (Fibroblast [1]; [3]): 88% | Population Pyknosed Nuclei (%) (Fibroblast [1]; [3]): 33% | Population Tubulin-Different-Phenotype (%) (Fibroblast [1]; [3]): 21% | Total Cell Count (Fibroblast [1]; [3]): 117 | Population Apoptotic (%) (Fibroblast [1]; [4]): 60% | Population Fragmented Nuclei (%) (Fibroblast [1]; [4]): 1% | Population Healthy Nuclei (%) (Fibroblast [1]; [4]): 88% | Population Hoechst High Intensity Objects (%) (Fibroblast [1]; [4]): 8% | Population Membrane Permeable-Phenotype (%) (Fibroblast [1]; [4]): 2% | Population Mitochondria Different-Phenotype (%) (Fibroblast [1]; [4]): 13% | Population Mitotic Cells (%) (Fibroblast [1]; [4]): 40% | Population Normal (%) (Fibroblast [1]; [4]): 91% | Population Pyknosed Nuclei (%) (Fibroblast [1]; [4]): 9% | Population Tubulin-Different-Phenotype (%) (Fibroblast [1]; [4]): 11% | Total Cell Count (Fibroblast [1]; [4]): 3119 | Population Apoptotic (%) (Fibroblast [1]; [5]): 63% | Population Fragmented Nuclei (%) (Fibroblast [1]; [5]): 40% | Population Healthy Nuclei (%) (Fibroblast [1]; [5]): 28% | Population Hoechst High Intensity Objects (%) (Fibroblast [1]; [5]): 13% | Population Membrane Permeable-Phenotype (%) (Fibroblast [1]; [5]): 16% | Population Mitochondria Different-Phenotype (%) (Fibroblast [1]; [5]): 10% | Population Mitotic Cells (%) (Fibroblast [1]; [5]): 36% | Population Normal (%) (Fibroblast [1]; [5]): 86% | Population Pyknosed Nuclei (%) (Fibroblast [1]; [5]): 31% | Population Tubulin-Different-Phenotype (%) (Fibroblast [1]; [5]): 45% | Total Cell Count (Fibroblast [1]; [5]): 153 | Population Apoptotic (%) (Fibroblast [1]; [6]): 13% | Population Fragmented Nuclei (%) (Fibroblast [1]; [6]): 27% | Population Healthy Nuclei (%) (Fibroblast [1]; [6]): 47% | Population Hoechst High Intensity Objects (%) (Fibroblast [1]; [6]): 10% | Population Membrane Permeable-Phenotype (%) (Fibroblast [1]; [6]): 0% | Population Mitochondria Different-Phenotype (%) (Fibroblast [1]; [6]): 6% | Population Mitotic Cells (%) (Fibroblast [1]; [6]): 86% | Population Normal (%) (Fibroblast [1]; [6]): 89% | Population Pyknosed Nuclei (%) (Fibroblast [1]; [6]): 24% | Population Tubulin-Different-Phenotype (%) (Fibroblast [1]; [6]): 6% | Total Cell Count (Fibroblast [1]; [6]): 56 | Population Apoptotic (%) (Fibroblast [1]; [7]): 56% | Population Fragmented Nuclei (%) (Fibroblast [1]; [7]): 26% | Population Healthy Nuclei (%) (Fibroblast [1]; [7]): 52% | Population Hoechst High Intensity Objects (%) (Fibroblast [1]; [7]): 11% | Population Membrane Permeable-Phenotype (%) (Fibroblast [1]; [7]): 27% | Population Mitochondria Different-Phenotype (%) (Fibroblast [1]; [7]): 0% | Population Mitotic Cells (%) (Fibroblast [1]; [7]): 43% | Population Normal (%) (Fibroblast [1]; [7]): 88% | Population Pyknosed Nuclei (%) (Fibroblast [1]; [7]): 20% | Population Tubulin-Different-Phenotype (%) (Fibroblast [1]; [7]): 18% | Total Cell Count (Fibroblast [1]; [7]): 127 | Population Apoptotic (%) (Fibroblast [1]; [8]): 66% | Population Fragmented Nuclei (%) (Fibroblast [1]; [8]): 7% | Population Healthy Nuclei (%) (Fibroblast [1]; [8]): 86% | Population Hoechst High Intensity Objects (%) (Fibroblast [1]; [8]): 10% | Population Membrane Permeable-Phenotype (%) (Fibroblast [1]; [8]): 6% | Population Mitochondria Different-Phenotype (%) (Fibroblast [1]; [8]): 15% | Population Mitotic Cells (%) (Fibroblast [1]; [8]): 33% | Population Normal (%) (Fibroblast [1]; [8]): 89% | Population Pyknosed Nuclei (%) (Fibroblast [1]; [8]): 5% | Population Tubulin-Different-Phenotype (%) (Fibroblast [1]; [8]): 8% | Total Cell Count (Fibroblast [1]; [8]): 3108 | Population Apoptotic (%) (Fibroblast [1]; [9]): 48% | Population Fragmented Nuclei (%) (Fibroblast [1]; [9]): 39% | Population Healthy Nuclei (%) (Fibroblast [1]; [9]): 37% | Population Hoechst High Intensity Objects (%) (Fibroblast [1]; [9]): 14% | Population Membrane Permeable-Phenotype (%) (Fibroblast [1]; [9]): 29% | Population Mitochondria Different-Phenotype (%) (Fibroblast [1]; [9]): 12% | Population Mitotic Cells (%) (Fibroblast [1]; [9]): 51% | Population Normal (%) (Fibroblast [1]; [9]): 85% | Population Pyknosed Nuclei (%) (Fibroblast [1]; [9]): 23% | Population Tubulin-Different-Phenotype (%) (Fibroblast [1]; [9]): 46% | Total Cell Count (Fibroblast [1]; [9]): 147 | Population Apoptotic (%) (Fibroblast [1]; [10]): 45% | Population Fragmented Nuclei (%) (Fibroblast [1]; [10]): 31% | Population Healthy Nuclei (%) (Fibroblast [1]; [10]): 52% | Population Hoechst High Intensity Objects (%) (Fibroblast [1]; [10]): 5% | Population Membrane Permeable-Phenotype (%) (Fibroblast [1]; [10]): 28% | Population Mitochondria Different-Phenotype (%) (Fibroblast [1]; [10]): 34% | Population Mitotic Cells (%) (Fibroblast [1]; [10]): 54% | Population Normal (%) (Fibroblast [1]; [10]): 94% | Population Pyknosed Nuclei (%) (Fibroblast [1]; [10]): 16% | Population Tubulin-Different-Phenotype (%) (Fibroblast [1]; [10]): 14% | Total Cell Count (Fibroblast [1]; [10]): 59 | Population Apoptotic (%) (Fibroblast [1]; [11]): 44% | Population Fragmented Nuclei (%) (Fibroblast [1]; [11]): 34% | Population Healthy Nuclei (%) (Fibroblast [1]; [11]): 57% | Population Hoechst High Intensity Objects (%) (Fibroblast [1]; [11]): 16% | Population Membrane Permeable-Phenotype (%) (Fibroblast [1]; [11]): 16% | Population Mitochondria Different-Phenotype (%) (Fibroblast [1]; [11]): 1% | Population Mitotic Cells (%) (Fibroblast [1]; [11]): 55% | Population Normal (%) (Fibroblast [1]; [11]): 83% | Population Pyknosed Nuclei (%) (Fibroblast [1]; [11]): 8% | Population Tubulin-Different-Phenotype (%) (Fibroblast [1]; [11]): 17% | Total Cell Count (Fibroblast [1]; [11]): 129 | Population Apoptotic (%) (Fibroblast [1]; [12]): 80% | Population Fragmented Nuclei (%) (Fibroblast [1]; [12]): 33% | Population Healthy Nuclei (%) (Fibroblast [1]; [12]): 61% | Population Hoechst High Intensity Objects (%) (Fibroblast [1]; [12]): 15% | Population Membrane Permeable-Phenotype (%) (Fibroblast [1]; [12]): 4% | Population Mitotic Cells (%) (Fibroblast [1]; [12]): 20% | Population Normal (%) (Fibroblast [1]; [12]): 84% | Population Pyknosed Nuclei (%) (Fibroblast [1]; [12]): 5% | Population Tubulin-Different-Phenotype (%) (Fibroblast [1]; [12]): 21% | Total Cell Count (Fibroblast [1]; [12]): 117 | Population Apoptotic (%) (Fibroblast [1]; [13]): 60% | Population Fragmented Nuclei (%) (Fibroblast [1]; [13]): 47% | Population Healthy Nuclei (%) (Fibroblast [1]; [13]): 40% | Population Hoechst High Intensity Objects (%) (Fibroblast [1]; [13]): 14% | Population Membrane Permeable-Phenotype (%) (Fibroblast [1]; [13]): 25% | Population Mitochondria Different-Phenotype (%) (Fibroblast [1]; [13]): 9% | Population Mitotic Cells (%) (Fibroblast [1]; [13]): 40% | Population Normal (%) (Fibroblast [1]; [13]): 85% | Population Pyknosed Nuclei (%) (Fibroblast [1]; [13]): 11% | Population Tubulin-Different-Phenotype (%) (Fibroblast [1]; [13]): 37% | Total Cell Count (Fibroblast [1]; [13]): 155 | Population Apoptotic (%) (Fibroblast [1]; [14]): 50% | Population Fragmented Nuclei (%) (Fibroblast [1]; [14]): 52% | Population Hoechst High Intensity Objects (%) (Fibroblast [1]; [14]): 8% | Population Membrane Permeable-Phenotype (%) (Fibroblast [1]; [14]): 11% | Population Mitochondria Different-Phenotype (%) (Fibroblast [1]; [14]): 1% | Population Mitotic Cells (%) (Fibroblast [1]; [14]): 50% | Population Normal (%) (Fibroblast [1]; [14]): 91% | Population Pyknosed Nuclei (%) (Fibroblast [1]; [14]): 6% | Population Tubulin-Different-Phenotype (%) (Fibroblast [1]; [14]): 58% | Total Cell Count (Fibroblast [1]; [14]): 162 | Growth Rate (HEK-293T; 0 h, replicate number 1, timepoint 0 hours): 0 | Growth Rate (HEK-293T; [15]): 0 | Growth Rate (HEK-293T; 18 h, replicate number 2, timepoint 18 hours): 1 | Growth Rate (HEK-293T; [16]): 0 | Growth Rate (Fibroblast [2]; [17]): 0 | Growth Rate (Fibroblast [2]; [16]): 1 | Growth Rate (U2OS; [17]): 1 | Growth Rate (U2OS; 12 h, replicate number 1, timepoint 12 hours): 1 | Growth Rate (U2OS; [15]): 0 | Growth Rate (U2OS; [16]): 0

Reference: ChEMBL document CHEMBL4689842, “EUbOPEN Chemogenomics Library wave 1” (2021)
